System: J774.A1
Test: Drug uptake in mouse J774A1 cells assessed as total peptide concentration at 150 uM after 5 hrs at 37 degC by HPLC analysis
Format: ADME, cell-based
Details: j774.a1, 5 h
How it was run: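 J774A.1 cells were seeded at 300,000 per well and allowed to adhere for 24 h at 37°C in 5% CO2. Medium was replaced with DMEM containing unlabeled peptide, and cells were held at 37°C or 4°C. After three washes in ice-cold PBS, cells were lysed in NP-40 buffer and debris spun out. Reverse-phase HPLC was read at 280 nm. Peaks at 17.5 and 17.75 min were integrated against a standard curve. Intracellular mM was calculated from 300,000 cells at 1 pl each, using monomer mass.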

Drug uptake: 28.9 mM
SMILES: N=C(N)NCCC[C@@H](NC(=O)[C@@H](CS)NC(=O)[C@@H](Cc1ccc(O)cc1)NC(=O)[C@@H](Cc1c[nH]c2ccccc12)NC(=O)[C@@H](CCCNC(=N)N)NC(=O)[C@H](N)Cc1c[nH]c2ccccc12)C(=O)O

Source: ChEMBL document CHEMBL1255440, “An antimicrobial peptide that targets DNA repair intermediates in vitro inhibits Salmonella growth within murine macrophages” (Antimicrob Agents Chemother, 2010)
